One block for each molecule: values may come before it.
Tests used:
[1] = target: Glucose-6-phosphate 1-dehydrogenase (Homo sapiens, UniProt P11413); assay: Inhibition of human glucose-6-phosphate dehydrogenase after 90 mins by resazurin/diaphorasecoupled assay
Method in brief: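 Dose response with a top final concentration of […] and 0.8% final DMSO, in 50 mM Tris pH 7.5, 0.005% Tween 20 and 1 mg/mL BSA. The enzyme solution held 0.05 μg/mL hG6PD. The substrate solution held 0.64 mM G6P, 12 μM NADP+, 6.6 mM MgCl2, 2 U/mL diaphorase and 0.28 mM resazurin.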

[2] = target: T1, Glucose-6-phosphate 1-dehydrogenase (Plasmodium falciparum, UniProt Q25856); assay: Inhibition of Plasmodium falciparum glucose-6-phosphate dehydrogenase after 45 mins by orthogonal assay
T1 sequence (Q25856 whole entry): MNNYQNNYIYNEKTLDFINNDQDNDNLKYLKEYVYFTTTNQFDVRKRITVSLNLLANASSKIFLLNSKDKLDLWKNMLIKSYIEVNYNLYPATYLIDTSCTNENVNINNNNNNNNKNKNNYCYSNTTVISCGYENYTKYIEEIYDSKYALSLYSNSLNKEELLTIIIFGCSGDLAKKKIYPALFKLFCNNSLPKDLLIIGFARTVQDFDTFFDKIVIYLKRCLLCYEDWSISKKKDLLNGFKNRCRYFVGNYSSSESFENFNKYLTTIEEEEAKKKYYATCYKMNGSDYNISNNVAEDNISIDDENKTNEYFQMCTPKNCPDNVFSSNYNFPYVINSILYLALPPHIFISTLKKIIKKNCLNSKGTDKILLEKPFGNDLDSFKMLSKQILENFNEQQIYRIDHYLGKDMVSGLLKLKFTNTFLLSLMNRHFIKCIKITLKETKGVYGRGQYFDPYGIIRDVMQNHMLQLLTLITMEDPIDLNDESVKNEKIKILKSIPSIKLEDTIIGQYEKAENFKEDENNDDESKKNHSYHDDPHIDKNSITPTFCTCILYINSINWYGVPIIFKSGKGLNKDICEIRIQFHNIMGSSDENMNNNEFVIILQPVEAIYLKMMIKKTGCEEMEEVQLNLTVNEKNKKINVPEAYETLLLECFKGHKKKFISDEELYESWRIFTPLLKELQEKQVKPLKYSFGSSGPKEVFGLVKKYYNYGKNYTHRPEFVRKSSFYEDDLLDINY
Method in brief: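 Direct NADPH read without coupling: PfGluPho (0.4 μg/mL enzyme solution) in 50 mM Tris pH 7.5, 0.005% Tween 20, 1 mg/mL BSA; substrate 40 μM G6P, 6 μM NADP+, 6.6 mM MgCl2.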

[3] = target: T1, Glucose-6-phosphate 1-dehydrogenase; assay: Inhibition of Plasmodium falciparum glucose-6-phosphate dehydrogenase after 2 hrs by resazurin/diaphorasecoupled assay

Sequence of Glucose-6-phosphate 1-dehydrogenase (Homo sapiens, UniProt P11413) (P11413 whole entry): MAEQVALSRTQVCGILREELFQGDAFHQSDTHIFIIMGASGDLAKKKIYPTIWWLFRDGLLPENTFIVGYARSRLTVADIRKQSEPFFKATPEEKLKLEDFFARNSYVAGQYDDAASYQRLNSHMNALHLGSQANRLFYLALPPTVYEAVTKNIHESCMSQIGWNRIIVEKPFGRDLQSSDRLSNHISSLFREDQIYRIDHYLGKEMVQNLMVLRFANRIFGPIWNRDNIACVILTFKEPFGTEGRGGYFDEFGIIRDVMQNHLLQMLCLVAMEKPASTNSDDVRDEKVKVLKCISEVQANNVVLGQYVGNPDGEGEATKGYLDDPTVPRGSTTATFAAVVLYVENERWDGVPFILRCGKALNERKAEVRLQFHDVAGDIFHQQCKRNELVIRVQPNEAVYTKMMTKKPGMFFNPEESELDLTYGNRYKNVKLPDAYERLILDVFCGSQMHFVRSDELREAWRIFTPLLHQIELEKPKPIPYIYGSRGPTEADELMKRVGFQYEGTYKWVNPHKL

SMILES: O=C1Nc2cc(C(=O)NCCN3CCCCCC3)ccc2S/C1=C\c1ccccc1F
IC50 [1]: > 80 µM
IC50 [2]: 11 µM
IC50 [3]: 46.6 µM

IC50 [1]: > 80 µM
SMILES: CN(C)CCNC(=O)c1ccc2c(c1)NC(=O)/C(=C/c1ccccc1F)S2 (stereo in doubt; 17)

SMILES: CCN1CCCC1CNC(=O)c1ccc2c(c1)NC(=O)/C(=C/c1ccccc1Cl)S2 (configuration not stated)
IC50 [1]: > 80 µM
IC50 [2]: 3.3 µM
IC50 [3]: 2.56 µM

SMILES: CCN1CCCC1CNC(=O)c1ccc2c(c1)NC(=O)/C(=C/c1ccccc1OC)S2 (configuration not stated)
IC50 [1]: > 80 µM
IC50 [2]: 11.3 µM
IC50 [3]: 9.79 µM

SMILES: CCN(CC)CCNC(=O)c1ccc2c(c1)NC(=O)/C(=C/c1ccccc1F)S2 (stereo in doubt; 21)
IC50 [1]: > 80 µM
IC50 [2]: 9.4 µM
IC50 [3]: 7.4 µM

SMILES: O=C1Nc2cc(C(=O)NCCCN3CCCC3)ccc2S/C1=C\c1ccccc1
IC50 [1]: > 80 µM
IC50 [2]: 22.3 µM
IC50 [3]: 9.3 µM

SMILES: CCN1CCCC1CNC(=O)c1ccc2c(c1)NC(=O)/C(=C/c1ccc3ccccc3c1)S2 (configuration not stated)
IC50 [1]: > 80 µM
IC50 [2]: 2.88 µM
IC50 [3]: 2.39 µM

IC50 [1]: > 80 µM
SMILES: CCN1CCCC1CNC(=O)c1ccc2c(c1)NC(=O)/C(=C/c1cccc(F)c1F)S2 (configuration not stated)

SMILES: COc1ccc(/C=C2\Sc3ccc(C(=O)NCCN4CCCC4)cc3NC2=O)cc1
IC50 [1]: > 80 µM
IC50 [2]: > 80 µM
IC50 [3]: 49.7 µM

SMILES: COc1cccc(/C=C2\Sc3ccc(C(=O)NCCN4CCCCCC4)cc3NC2=O)c1
IC50 [1]: > 80 µM
IC50 [2]: 58.5 µM
IC50 [3]: > 80 µM

SMILES: O=C1Nc2cc(C(=O)NCc3ccccc3)ccc2S/C1=C\c1ccccc1F
IC50 [1]: > 80 µM
IC50 [2]: > 80 µM
IC50 [3]: > 80 µM

SMILES: CCCN(CCC)CCNC(=O)c1ccc2c(c1)NC(=O)/C(=C/c1ccc(C)cc1)S2
IC50 [1]: > 80 µM
IC50 [2]: 45.9 µM
IC50 [3]: > 80 µM

SMILES: CCN1CCCC1CNC(=O)c1ccc2c(c1)NC(=O)C(Cc1ccccc1F)S2 (configuration not stated)
IC50 [1]: > 80 µM
IC50 [3]: > 80 µM

SMILES: CCN1CCC[C@H]1CNC(=O)c1ccc2c(c1)NC(=O)/C(=C/c1ccccc1F)S2
IC50 [1]: > 80 µM
IC50 [2]: 4.7 µM
IC50 [3]: 6.6 µM

SMILES: COc1ccc(/C=C2\Sc3ccc(C(=O)NCCN4CCCCCC4)cc3NC2=O)cc1
IC50 [1]: > 80 µM
IC50 [2]: > 80 µM
IC50 [3]: > 80 µM

SMILES: CCN(CC)CCNC(=O)c1ccc2c(c1)NC(=O)/C(=C/c1ccccc1F)S2 (stereo in doubt; 22)
IC50 [1]: > 80 µM
IC50 [2]: 4.8 µM
IC50 [3]: 6.9 µM

IC50 [1]: > 80 µM
SMILES: CCCN1CCCC1CNC(=O)c1ccc2c(c1)NC(=O)/C(=C/c1ccccc1F)S2 (configuration not stated)

SMILES: COc1ccc(/C=C2\Sc3ccc(C(=O)NCCN(C)C)cc3NC2=O)cc1
IC50 [1]: > 80 µM
IC50 [2]: > 80 µM
IC50 [3]: > 80 µM

SMILES: CN(C)CCNC(=O)c1ccc2c(c1)NC(=O)/C(=C/c1cccc(Cl)c1)S2
IC50 [1]: > 80 µM
IC50 [2]: 43.6 µM
IC50 [3]: 60 µM

SMILES: CN(C)c1ccccc1CNC(=O)c1ccc2c(c1)NC(=O)/C(=C/c1ccccc1F)S2
IC50 [1]: > 80 µM
IC50 [2]: 67.8 µM
IC50 [3]: > 80 µM

IC50 [1]: > 80 µM
SMILES: CCN1CCCC1CNC(=O)c1ccc2c(c1)NC(=O)/C(=C/c1cccc(F)c1)S2 (configuration not stated)

SMILES: CCN1CCCC1CNC(=O)c1ccc2c(c1)NC(=O)CS2 (configuration not stated)
IC50 [3]: > 80 µM

IC50 [1]: > 80 µM
SMILES: O=C1Nc2cc(C(=O)NCC3CCCN3)ccc2S/C1=C\c1ccccc1F (configuration not stated)

SMILES: NC1CCN(C(=O)c2ccc3c(c2)NC(=O)/C(=C/c2ccccc2F)S3)C1 (configuration not stated)
IC50 [1]: > 80 µM
IC50 [2]: 35 µM
IC50 [3]: 45 µM

SMILES: CCN(CC)CCNC(=O)c1ccc2c(c1)NC(=O)/C(=C/c1ccccc1Cl)S2
IC50 [1]: > 80 µM
IC50 [2]: 44.9 µM
IC50 [3]: 16.2 µM

IC50 [1]: > 80 µM
SMILES: CCN1CCCC1CNC(=O)c1ccc2c(c1)NC(=O)/C(=C/c1c(F)cccc1F)S2 (configuration not stated)

SMILES: CCN1CCCC1CNC(=O)c1ccc2c(c1)NC(=O)/C(=C/c1ccccc1F)S2 (racemic)
IC50 [1]: > 80 µM
IC50 [2]: 1.37 µM
IC50 [3]: 1.75 µM

IC50 [1]: > 80 µM
SMILES: CN(C)CCNC(=O)c1ccc2c(c1)NC(=O)/C(=C/c1ccccc1F)S2 (stereo in doubt; 16)

IC50 [1]: > 80 µM
SMILES: O=C1Nc2cc(C(=O)NCCN3CCCC3)ccc2S/C1=C\c1ccccc1F (stereo in doubt; 28)

SMILES: O=C1Nc2cc(C(=O)NCCN3CCCC3)ccc2S/C1=C\c1ccccc1Cl
IC50 [1]: > 80 µM
IC50 [2]: > 80 µM
IC50 [3]: 11.1 µM

IC50 [1]: > 80 µM
SMILES: CCN(CC)CCNC(=O)c1ccc2c(c1)NC(=O)/C(=C/c1cccc(C)c1)S2

IC50 [1]: > 80 µM
SMILES: CCN1CCCC1CNC(=O)c1ccc2c(c1)NC(=O)/C(=C/c1ccccc1)S2 (configuration not stated)

SMILES: CCCN(CCC)CCNC(=O)c1ccc2c(c1)NC(=O)/C(=C/c1ccccc1)S2
IC50 [1]: > 80 µM
IC50 [2]: 27.2 µM
IC50 [3]: > 80 µM

SMILES: CN1CCCC1CCNC(=O)c1ccc2c(c1)NC(=O)/C(=C/c1ccccc1F)S2 (configuration not stated)
IC50 [1]: > 80 µM
IC50 [2]: 45.2 µM
IC50 [3]: 22.7 µM

SMILES: O=C1Nc2cc(C(=O)NCCN3CCCCCC3)ccc2S/C1=C\c1ccccc1Cl
IC50 [1]: > 80 µM
IC50 [2]: > 80 µM
IC50 [3]: 40.9 µM

SMILES: CCN(CC)CCNC(=O)c1ccc2c(c1)NC(=O)/C(=C/c1ccccc1)S2
IC50 [1]: > 80 µM
IC50 [2]: 18.4 µM
IC50 [3]: 8.8 µM

IC50 [1]: > 80 µM
SMILES: O=C1Nc2cc(C(=O)NCCN3CCCC3)ccc2S/C1=C\c1ccccc1F (stereo in doubt; 29)

SMILES: CCN(CC)CCNC(=O)c1ccc2c(c1)NC(=O)/C(=C/c1ccc(OC)c(OC)c1)S2
IC50 [1]: > 80 µM
IC50 [2]: 24.5 µM
IC50 [3]: 60 µM

SMILES: CCN1CCCC1CNC(=O)c1ccc2c(c1)NC(=O)/C(=C/c1ccc(F)cc1)S2 (configuration not stated)
IC50 [1]: > 80 µM
IC50 [2]: 2.06 µM
IC50 [3]: 1.41 µM

SMILES: CC(C)(C)OC(=O)N1CCCC1CNC(=O)c1ccc2c(c1)NC(=O)/C(=C/c1ccccc1F)S2 (configuration not stated)
IC50 [1]: > 80 µM
IC50 [2]: 24.4 µM
IC50 [3]: > 80 µM

SMILES: CCN1CCCC1CNC(=O)c1ccc2c(c1)NC(=O)/C(=C/c1cccc3ccccc13)S2 (configuration not stated)
IC50 [1]: > 80 µM
IC50 [2]: 4.2 µM
IC50 [3]: 4.28 µM

SMILES: CCN1CCCC1CNC(=O)c1ccc2c(c1)NC(=O)/C(=C/c1ccccc1C)S2 (configuration not stated)
IC50 [1]: > 80 µM
IC50 [2]: 5.01 µM
IC50 [3]: 5.93 µM

SMILES: O=C1Nc2cc(C(=O)NCCN3CCOCC3)ccc2S/C1=C\c1ccccc1F
IC50 [1]: > 80 µM
IC50 [2]: > 80 µM
IC50 [3]: > 80 µM

IC50 [1]: > 80 µM
SMILES: O=C1Nc2cc(C(=O)NCCCN3CCCC3)ccc2S/C1=C\c1cccc(Cl)c1

SMILES: O=C1Nc2cc(C(=O)NCCN3CCCCC3)ccc2S/C1=C\c1ccccc1F
IC50 [1]: > 80 µM
IC50 [2]: 24 µM
IC50 [3]: 21.6 µM

SMILES: Cc1cccc(/C=C2\Sc3ccc(C(=O)NCCN4CCCC4)cc3NC2=O)c1
IC50 [1]: > 80 µM
IC50 [2]: 8.8 µM
IC50 [3]: 11.8 µM

IC50 [1]: > 80 µM
SMILES: CCN1CCCC1CNC(=O)c1ccc2c(c1)NC(=O)/C(=C/c1ccc(C)cc1)S2 (configuration not stated)

Source: ChEMBL document CHEMBL2169798, “Discovery of a Plasmodium falciparum glucose-6-phosphate dehydrogenase 6-phosphogluconolactonase inhibitor (R,Z)-N-((1-ethylpyrrolidin-2-yl)methyl)-2-(2-fluorobenzylidene)-3-oxo-3,4-dihydro-2H-benzo[b][1,4]thiazine-6-carboxamide (ML276) that reduces parasite growth in vitro” (J Med Chem, 2012)
